Data on 11 compounds can be found in ChEMBL document CHEMBL3097988, “Synthesis and characterization of new N-(4-(4-chloro-1H-imidazol-1-yl)-3-methoxyphenyl)amide/sulfonamide derivatives as possible antimicrobial and antitubercular agents” (2014).

Structures are written as SMILES. Values after ≈ are worked out from the molar mass of the structure shown.

What all share (type): functional
For test [1], the system named is Candida albicans. Put plainly: Antimicrobial activity against Candida albicans after 3 to 4 days by serial plate dilution method. The essentials:
(§1)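 Fungal MIC by serial plate dilution. Sabouraud agar (peptone, D-glucose, agar; pH 5.7) plates seeded with saline spore suspension, dried 1 h at 37 °C. Wells punched and filled with compound in DMSO; DMSO-only control. Triplicate plates held 3–4 days at 37 °C; inhibition zone diameter measured. Amphotericin B positive control. Tested range […] per mL.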

In test [2] the test system is Mycobacterium tuberculosis. Put plainly: Antimicrobial activity against Mycobacterium tuberculosis H37Rv ATCC 27294 after 7 days by resazurin assay. As to conditions: H37Rv ATCC 27294, 168 h. The essentials: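 Resazurin microtitre assay. Cultures were grown in Middlebrook 7H9 with 10% OADC and added to fresh medium in 96-well plates. Test compounds came from 2 mg/mL DMF stocks, with DMF-only controls. Plates were incubated 7 days at 37 °C, then resazurin was added and read after 1 h at 37 °C. MIC was the lowest concentration preventing the blue-to-pink change.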
For orientation: Alamar Blue is a resazurin reagent that responds to reducing activity.

The subject of test [3] is Escherichia coli. The experiment in a line: Antimicrobial activity against Escherichia coli ATCC 25922 after 16 to 18 hrs by […].
Test [4] has as its system Mycobacterium tuberculosis. The experiment in a line: Antimicrobial activity against Mycobacterium tuberculosis H37Rv ATCC 27294 at 1 to 100 ug/ml after 7 days by resazurin assay. The essentials: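 Preliminary screen at three concentrations (1, 10 and 100) by resazurin microtitre assay. Cultures were grown in Middlebrook 7H9 with 10% OADC, and compounds came from 2 mg/mL DMF stocks with DMF controls. Plates were incubated 7 days at 37 °C, and resazurin colour was read after 1 h. Inhibition was scored as no blue-to-pink change.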

The subject of test [5] is Mycolicibacterium smegmatis. The experiment in a line: Antimicrobial activity against Mycobacterium smegmatis (MC2) ATCC 19420 after 7 days by resazurin assay. Particulars: (MC2) ATCC 19420, 168 h.
The subject of test [6] is Mycolicibacterium fortuitum. Put plainly: Antimicrobial activity against Mycobacterium fortuitum ATCC 19542 after 7 days by resazurin assay. As to conditions: ATCC 19542, 168 h.
For test [7], the system named is Klebsiella pneumoniae. The experiment in a line: Antimicrobial activity against Klebsiella pneumoniae ATCC 13883 after 16 to 18 hrs by serial plate dilution method. An outline of the steps:
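Bacterial MIC by serial dilution in Mueller-Hinton broth adjusted to pH 5.0 with phosphate buffer. Tubes inoculated with standardized bacterial suspension, incubated 16–18 h at 37 °C. MIC read as lowest concentration with no visible growth. Range […] per mL. DMSO as negative control, ciprofloxacin as positive control.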

Test [8] relates to Staphylococcus aureus. Put plainly: Antimicrobial activity against Staphylococcus aureus ATCC 25923 after 16 to 18 hrs by […].
In test [9] the test system is Rhizopus. Put plainly: Antimicrobial activity against Rhizopus sp. after 3 to 4 days by serial plate dilution method. The essentials:
as §1

The subject of test [10] is Aspergillus flavus. Put plainly: Antimicrobial activity against Aspergillus flavus after 3 to 4 days by serial plate dilution method. The essentials:
as §1

Consider `COc1cc(NC(=O)c2cccc([N+](=O)[O-])c2Cl)ccc1-n1cnc(Cl)c1`, for which the MIC (as a rule, the smallest concentration in the dilution series that meets the test's criterion for growth inhibition) in [1] was 128 µg/mL (≈ 314 µM); in [2], 1.25 µg/mL (≈ 3.07 µM); in test [3] it was over 256 µg/mL; in test [5], 1.25 µg/mL (≈ 3.07 µM); in [6] it was 1.25 µg/mL (≈ 3.07 µM); in [7] it was 128 µg/mL (≈ 314 µM). Besides, the figures for the MIC in [8], in test [9] and in [10] were 128 µg/mL (≈ 314 µM), over 256 µg/mL and 256 µg/mL (≈ 629 µM), respectively. Moreover, the “inhibition (INH)” value in test [4] stood at 90%.

For `COc1cc(NC(=O)c2ccc(Cl)cc2Cl)ccc1-n1cnc(Cl)c1`, the minimum inhibitory concentration (MIC) in test [1] is over 256 µg/mL; in test [2], 5 µg/mL (≈ 12.6 µM); in [3], 64 µg/mL (≈ 161 µM); in test [5], 10 µg/mL (≈ 25.2 µM); in [7], over 256 µg/mL; in test [8], 128 µg/mL (≈ 323 µM). In addition, the minimum inhibitory concentration (MIC) in test [9] and in [10] was 128 µg/mL (≈ 323 µM) in each case. The “inhibition (INH)” value in test [4] is under 90%.

For `C[C@@H]1[C@H](O)[C@@H](C)/C=C/C=C/C=C/C=C/C=C/C=C/C=C/[C@H](O[C@@H]2O[C@H](C)[C@@H](O)[C@H](N)[C@@H]2O)C[C@@H]2O[C@](O)(C[C@@H](O)C[C@@H](O)[C@H](O)CC[C@@H](O)C[C@@H](O)CC(=O)O[C@H]1C)C[C@H](O)[C@H]2C(=O)O` [AMPHOTERICIN B], the minimal inhibitory concentration (MIC) was 8 µg/mL (≈ 8.66 µM) in [1], 16 µg/mL (≈ 17.3 µM) in test [9] and 8 µg/mL (≈ 8.66 µM) in [10].

As to `COc1cc(NC(=O)c2ccccc2)ccc1-n1cnc(Cl)c1`, the MIC in test [1] was determined as 256 µg/mL (≈ 781 µM); in [2], 5 µg/mL (≈ 15.3 µM); in test [3], 256 µg/mL (≈ 781 µM); in [5] it was 10 µg/mL (≈ 30.5 µM); in test [7], 128 µg/mL (≈ 391 µM); in [8] it was 128 µg/mL (≈ 391 µM). The values for the MIC in test [9] and in test [10] were 128 µg/mL (≈ 391 µM) and 256 µg/mL (≈ 781 µM), respectively. The “inhibition (INH)” value in [4] was under 90%.

As to `COc1cc(NS(=O)(=O)c2ccccc2)ccc1-n1cnc(Cl)c1`, the minimal inhibitory concentration (MIC) in test [1] was 128 µg/mL (≈ 352 µM); in [2] it was 5 µg/mL (≈ 13.7 µM); in test [3], 64 µg/mL (≈ 176 µM); in test [5], 10 µg/mL (≈ 27.5 µM); in test [7], 128 µg/mL (≈ 352 µM); in test [8], 8 µg/mL (≈ 22 µM). Moreover, the MIC in test [9] is 64 µg/mL (≈ 176 µM); in test [10] it was 128 µg/mL (≈ 352 µM). In addition, the “inhibition (INH)” value in [4] is given as under 90%.

`COc1cc(NC(=O)c2cccc(C(C)C#N)c2)ccc1-n1cnc(Cl)c1` (stereo unspecified): the minimal inhibitory concentration (MIC) was 128 µg/mL (≈ 336 µM) in test [1]; 2.5 µg/mL (≈ 6.56 µM) in test [2]; over 256 µg/mL in test [3]; 10 µg/mL (≈ 26.3 µM) in test [6]; 128 µg/mL (≈ 336 µM) in [7]; 256 µg/mL (≈ 672 µM) in [8]. In addition, the minimal inhibitory concentration (MIC) stood at 128 µg/mL (≈ 336 µM) in [9] and 256 µg/mL (≈ 672 µM) in [10]. The “inhibition (INH)” value in [4] is on record as 90%.

With `COc1cc(NC(=O)c2ccco2)ccc1-n1cnc(Cl)c1`, the minimal inhibitory concentration (MIC) is over 256 µg/mL in test [1]; 5 µg/mL (≈ 15.7 µM) in test [2]; 128 µg/mL (≈ 403 µM) in test [3]; over 256 µg/mL in test [7]; over 256 µg/mL in test [8]; over 256 µg/mL in test [9]. In test [10], 128 µg/mL (≈ 403 µM) was the least that counted as inhibitory (MIC). Also, the “inhibition (INH)” value in test [4] was under 90%.

As to `CO[C@H]1/C=C/O[C@@]2(C)Oc3c(C)c(O)c4c(O)c(c(/C=N/N5CCN(C)CC5)c(O)c4c3C2=O)NC(=O)/C(C)=C\C=C\[C@H](C)[C@H](O)[C@@H](C)[C@@H](O)[C@@H](C)[C@H](OC(C)=O)[C@@H]1C` [RIFAMPIN], the MIC stood at 0.5 µg/mL (≈ 0.608 µM) in test [2], 1.5 µg/mL (≈ 1.82 µM) in test [5] and 1.5 µg/mL (≈ 1.82 µM) in [6]. Moreover, the “inhibition (INH)” value in [4] is recorded as 95%.

`COc1cc(NC(=O)c2c(F)ccc(C(F)(F)F)c2Cl)ccc1-n1cnc(Cl)c1`: the MIC in [1] is 128 µg/mL (≈ 286 µM); in test [2], 2.5 µg/mL (≈ 5.58 µM); in [3], 128 µg/mL (≈ 286 µM); in [5], 2.5 µg/mL (≈ 5.58 µM); in test [7], 256 µg/mL (≈ 571 µM); in [8], over 256 µg/mL. Further, the results for the MIC in test [9] and in test [10] were 128 µg/mL (≈ 286 µM) and over 256 µg/mL, respectively. For the same compound, the “inhibition (INH)” value in test [4] was under 90%.

As for `COc1ccc(C(=O)Nc2ccc(-n3cnc(Cl)c3)c(OC)c2)cc1`, the minimum inhibitory concentration (MIC) was over 256 µg/mL in test [1]; over 256 µg/mL in test [3]; 256 µg/mL (≈ 715 µM) in test [7]; over 256 µg/mL in test [8]; over 256 µg/mL in [9]; 256 µg/mL (≈ 715 µM) in test [10]. Also, the “inhibition (INH)” value in test [4] is 0%.

Consider `COc1cc(NC(=O)C2(c3ccc(Cl)cc3)CC2)ccc1-n1cnc(Cl)c1`, for which the minimal inhibitory concentration (MIC) in [1] was over 256 µg/mL; in [2], 2.5 µg/mL (≈ 6.21 µM); in [3], 128 µg/mL (≈ 318 µM); in test [5], 2.5 µg/mL (≈ 6.21 µM); in test [7] it was 256 µg/mL (≈ 636 µM); in test [8], 64 µg/mL (≈ 159 µM). Moreover, the MIC was over 256 µg/mL in test [9] and 256 µg/mL (≈ 636 µM) in [10]. The “inhibition (INH)” value in test [4] is reported as under 90%.
